According to ChEMBL document CHEMBL3352769, “Discovery of glycine sulfonamides as dual inhibitors of sn-1-diacylglycerol lipase α and α/β-hydrolase domain 6” (J Med Chem, 2014):
Active and inactive are the calls of the source. No cut-off for these calls is given here.

Legend:
[1] = target: T1, Diacylglycerol lipase-alpha (Homo sapiens, UniProt Q9Y4D2); assay: Inhibition of human DAGLalpha expressed in HEK293T cell membranes; assay type: cell-based, HEK-293T
T1 sequence (Q9Y4D2 whole entry): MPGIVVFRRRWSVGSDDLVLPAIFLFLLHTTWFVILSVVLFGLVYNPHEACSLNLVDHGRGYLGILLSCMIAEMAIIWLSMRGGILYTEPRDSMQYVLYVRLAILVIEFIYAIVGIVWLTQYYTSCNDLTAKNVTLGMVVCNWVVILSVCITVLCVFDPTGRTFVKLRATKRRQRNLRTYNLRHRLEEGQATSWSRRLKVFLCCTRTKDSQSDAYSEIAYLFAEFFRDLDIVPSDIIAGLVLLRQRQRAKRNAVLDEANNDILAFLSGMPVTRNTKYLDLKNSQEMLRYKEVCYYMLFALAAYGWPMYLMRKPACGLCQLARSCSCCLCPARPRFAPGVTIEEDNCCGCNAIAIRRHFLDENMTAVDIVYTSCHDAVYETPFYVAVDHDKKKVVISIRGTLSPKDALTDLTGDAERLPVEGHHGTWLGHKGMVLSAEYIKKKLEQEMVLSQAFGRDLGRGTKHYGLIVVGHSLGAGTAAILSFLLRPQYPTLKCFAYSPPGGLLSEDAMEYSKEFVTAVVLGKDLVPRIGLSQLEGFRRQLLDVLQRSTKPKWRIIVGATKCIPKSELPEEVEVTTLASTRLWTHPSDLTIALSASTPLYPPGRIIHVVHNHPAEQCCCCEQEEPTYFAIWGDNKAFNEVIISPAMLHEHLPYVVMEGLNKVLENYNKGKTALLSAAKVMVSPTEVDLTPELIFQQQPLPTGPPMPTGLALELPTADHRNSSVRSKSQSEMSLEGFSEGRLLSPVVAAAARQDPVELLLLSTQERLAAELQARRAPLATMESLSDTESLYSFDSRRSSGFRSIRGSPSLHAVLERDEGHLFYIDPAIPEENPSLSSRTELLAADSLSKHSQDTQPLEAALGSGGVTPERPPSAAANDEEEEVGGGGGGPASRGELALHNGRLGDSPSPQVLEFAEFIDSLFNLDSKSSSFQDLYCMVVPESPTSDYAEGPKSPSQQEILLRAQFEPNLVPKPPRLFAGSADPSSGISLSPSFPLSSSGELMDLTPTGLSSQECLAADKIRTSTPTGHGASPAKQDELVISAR
Summary of the method: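 Colorimetric biochemical assay using para-nitrophenylbutyrate as substrate with membranes from HEK293 cells overexpressing human DAGL-α.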

[2] = target: T2, Diacylglycerol lipase-alpha (Mus musculus) (UniProt Q6WQJ1); assay: (§1) Inhibition of MB064 labeling of DAGLalpha in mouse brain homogenates by activity based protein profiling assay; assay type: tissue-based
T2 sequence (whole entry): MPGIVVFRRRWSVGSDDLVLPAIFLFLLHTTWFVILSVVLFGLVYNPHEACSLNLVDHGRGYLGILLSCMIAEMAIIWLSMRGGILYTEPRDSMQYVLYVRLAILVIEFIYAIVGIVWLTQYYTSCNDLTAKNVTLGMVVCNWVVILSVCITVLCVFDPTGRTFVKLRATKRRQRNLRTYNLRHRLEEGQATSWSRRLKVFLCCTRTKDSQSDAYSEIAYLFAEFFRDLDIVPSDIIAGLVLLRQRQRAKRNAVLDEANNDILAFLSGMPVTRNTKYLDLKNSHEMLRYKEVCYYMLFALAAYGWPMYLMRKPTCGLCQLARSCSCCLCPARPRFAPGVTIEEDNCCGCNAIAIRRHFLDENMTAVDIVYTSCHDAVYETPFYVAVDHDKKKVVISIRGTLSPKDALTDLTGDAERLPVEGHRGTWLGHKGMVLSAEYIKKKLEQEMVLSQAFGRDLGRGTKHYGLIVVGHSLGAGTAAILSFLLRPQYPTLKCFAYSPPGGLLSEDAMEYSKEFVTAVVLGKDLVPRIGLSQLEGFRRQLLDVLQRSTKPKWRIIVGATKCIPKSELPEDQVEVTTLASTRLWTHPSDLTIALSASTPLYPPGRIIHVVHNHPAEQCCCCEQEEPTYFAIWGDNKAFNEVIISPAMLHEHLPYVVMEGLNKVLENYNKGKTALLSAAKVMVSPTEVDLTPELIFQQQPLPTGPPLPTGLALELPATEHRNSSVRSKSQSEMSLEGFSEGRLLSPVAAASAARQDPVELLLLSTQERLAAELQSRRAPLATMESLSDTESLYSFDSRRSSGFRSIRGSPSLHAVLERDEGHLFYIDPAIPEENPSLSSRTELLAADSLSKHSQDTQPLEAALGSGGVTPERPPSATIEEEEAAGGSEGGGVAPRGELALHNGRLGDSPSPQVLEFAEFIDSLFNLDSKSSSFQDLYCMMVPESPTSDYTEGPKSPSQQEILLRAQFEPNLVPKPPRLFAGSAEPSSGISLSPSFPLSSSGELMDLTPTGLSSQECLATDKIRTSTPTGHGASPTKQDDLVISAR
Summary of the method: (§2)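 Endogenous DAGL-α in mouse brain membrane proteome: inhibitors at a range of concentrations, 30 min at rt, then probe 1 for 10 min at rt. Quenched in SDS sample buffer, resolved on 10% SDS-PAGE, fluorescence scanned. Remaining activity taken from integrated band intensity; IC50 from dose-response curve (SEM, n = 3).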

[3] = target: T3, Diacylglycerol lipase-alpha (Mus musculus, UniProt Q6WQJ1); assay: as §1; assay type: tissue-based; summary of the method: as §2
T3 sequence (Q6WQJ1 whole entry): T2 sequence (whole entry)

Mus musculus = organism: Mus musculus; assay: Inhibition of MAGL labeling in mouse brain homogenates at 20 uM by activity based protein profiling assay; assay type: tissue-based
Summary of the method: (§3)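 Mouse brain membrane proteome (2.0 mg/mL) preincubated 30 min at rt with inhibitor or DMSO vehicle, then labeled 15 min at rt with ABP 1 (250 nM final) or TAMRA-FP (500 nM final). Gel-based read-out: lane band intensity corrected for total protein loading by Coomassie stain, vehicle set to 100%.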

[4] = target: T4, Monoacylglycerol lipase ABHD6 (Mus musculus) (UniProt Q8R2Y0); assay: Inhibition of TAMRA-FP labeling of ABHD6 in mouse brain homogenates at 20 uM by activity based protein profiling assay; assay type: tissue-based; settings: in the assay text read “MB064” for “TAMRA-FP”; summary of the method: as §3
T4 sequence (whole entry): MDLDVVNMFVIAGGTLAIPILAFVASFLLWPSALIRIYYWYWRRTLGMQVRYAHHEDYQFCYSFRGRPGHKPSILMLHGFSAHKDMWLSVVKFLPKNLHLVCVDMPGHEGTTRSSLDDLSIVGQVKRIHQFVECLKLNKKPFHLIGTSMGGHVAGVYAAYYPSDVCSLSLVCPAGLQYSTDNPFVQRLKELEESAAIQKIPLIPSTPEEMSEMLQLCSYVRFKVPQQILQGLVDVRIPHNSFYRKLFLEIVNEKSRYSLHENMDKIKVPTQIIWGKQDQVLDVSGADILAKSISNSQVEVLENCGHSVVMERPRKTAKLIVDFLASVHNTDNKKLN

[5] = target: T5, Monoacylglycerol lipase ABHD6 (Homo sapiens) (UniProt Q9BV23); assay: (§4) Inhibition of human ABHD6 expressed in HEK293T cell membranes assessed as reduction in glycerol production using 2-arachidonoyl glycerol substrate; assay type: cell-based; settings: HEK-293T
T5 sequence (whole entry): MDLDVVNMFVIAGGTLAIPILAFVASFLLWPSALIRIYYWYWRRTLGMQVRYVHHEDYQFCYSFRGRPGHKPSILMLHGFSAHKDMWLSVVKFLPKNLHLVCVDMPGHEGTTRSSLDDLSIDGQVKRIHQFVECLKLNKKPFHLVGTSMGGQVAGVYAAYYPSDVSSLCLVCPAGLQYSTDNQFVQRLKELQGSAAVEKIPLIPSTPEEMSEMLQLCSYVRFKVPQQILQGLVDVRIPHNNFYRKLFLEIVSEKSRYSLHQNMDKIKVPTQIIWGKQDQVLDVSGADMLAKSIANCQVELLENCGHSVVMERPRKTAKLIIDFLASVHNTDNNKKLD
Summary of the method: (§5)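 Human ABHD6 membranes from transiently transfected HEK293T (0.04 µg/µL final) in HEMNB buffer, pH 7.4, preincubated 30 min with inhibitor. 2-AG (25 µM) added with glycerol kinase/GPO/HRP (0.2 U/mL), 0.125 mM ATP and 10 µM Amplifu Red. Resorufin fluorescence read every 5 min for 75 min at 21°C; slopes over 10–35 min, normalized; N = 2, n = 2.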

[6] = target: T6, Monoacylglycerol lipase ABHD6 (Homo sapiens, UniProt Q9BV23); assay: as §4; assay type: cell-based, HEK-293T; summary of the method: as §5
T6 sequence (Q9BV23 whole entry): T5 sequence (whole entry)

[7] = target: T2, Diacylglycerol lipase-alpha (Mus musculus); assay: Inhibition of MB064 labeling of DAGLalpha in mouse brain homogenates by activity based protein profiling assay
[8] = target: T1, Diacylglycerol lipase-alpha; assay: Inhibition of human DAGLalpha expressed in HEK293T cell membranes assessed as reduction in hydrolysis of inhibition of [14C]-sn-1-oleoyl-2-arachidonoyl-glycerol; assay type: cell-based, HEK-293T

`O=C(O)CN(Cc1ccc(Oc2ccc(C(F)(F)F)cn2)cc1)C(=O)c1ccc(Cl)cc1` was tested, and the IC50 [1] was > 10000 nM.
For `CC1(C)CCc2cc(S(=O)(=O)N(CC(=O)O)Cc3ccc(Oc4ccc(C(F)(F)F)cn4)cc3)ccc2O1`, the IC50 [1] was 65 nM, the inhibition [2] was “Dose-dependent effect” and the IC50 [3] was 743 nM. The inhibition (Mus musculus) was “inactive”, the inhibition [4] was “Active” and the inhibition [5] was “Dose-dependent effect”. For the same molecule, the Ki [6] was 2700 nM and the inhibition [7] was “Dose-dependent effect”.
In the case of `CC1(C)CCc2cc(S(=O)(=O)N(CC(=O)NCCOCCN)Cc3ccc(Oc4ccccc4)cc3)ccc2O1`, the IC50 [1] is reported as > 10000 nM.
In the case of `CC1(C)CCc2cc(S(=O)(=O)N(Cc3cccc(Oc4ccccc4)c3)Cc3nnn[nH]3)ccc2O1`, the IC50 [1] is reported as > 10000 nM.
In the case of `CC1(C)CCc2cc(S(=O)(=O)N(CCN)Cc3ccc(Oc4ccccc4)cc3)ccc2O1`, the IC50 [1] is reported as 512 nM.
For `CC1(C)CCc2cc(S(=O)(=O)N(CC(=O)O)Cc3cccc(Oc4ccccc4)c3)ccc2O1`, the IC50 [1] was 56 nM, the inhibition [2] was “Dose-dependent effect” and the IC50 [3] was 355 nM. For the same molecule, the inhibition (Mus musculus) was “inactive”, the inhibition [4] was “Active” and the inhibition [5] was “Dose-dependent effect”. The Ki [6] was 18300 nM and the inhibition [7] was “Dose-dependent effect”.
With `O=C(O)CN(Cc1ccc(Oc2ccccc2)cc1)S(=O)(=O)c1ccc(Cl)cc1` the IC50 [1] was 66 nM.
`O=C(O)CN(Cc1ccc(Oc2ccc(C(F)(F)F)cn2)cc1)S(=O)(=O)c1ccc(Cl)cc1` showed an IC50 [1] of 302 nM.
With `CC1(C)CCc2cc(S(=O)(=O)N(CC(=O)O)Cc3cccc(Oc4ccc(C(F)(F)F)cn4)c3)ccc2O1` the IC50 [1] was 143 nM.
With `O=C(O)CN(Cc1ccc(Oc2ccccc2)cc1)C(=O)c1ccc(Cl)cc1` the IC50 [1] was > 10000 nM.
In the case of `CC1(C)CCc2cc(S(=O)(=O)N(CC(=O)O)Cc3ccccc3Oc3ccccc3)ccc2O1`, the IC50 [1] is reported as 185 nM.
With `O=C(O)CN(Cc1cccc(Oc2ccccc2)c1)S(=O)(=O)c1ccc(Cl)cc1` the IC50 [1] was 91 nM.
In the case of `O=C(O)CN(Cc1ccc(Oc2ccccc2)cc1)C(=O)c1c(Cl)cccc1Cl`, the IC50 [1] is reported as > 10000 nM.
`COC(=O)CN(Cc1ccc(Oc2ccccc2)cc1)S(=O)(=O)c1ccc2c(c1)CCC(C)(C)O2` was tested, and the IC50 [1] was > 10000 nM.
`CC1(C)CCc2cc(S(=O)(=O)N(CC(=O)O)Cc3ccc(Oc4ccccc4)cc3)ccc2O1` was tested, and the IC50 [1] was 18 nM, the Ki [8] was 700 nM and the inhibition [2] was “Dose-dependent effect”. For the same molecule, the IC50 [3] was 124 nM, the inhibition (Mus musculus) was “inactive” and the inhibition [4] was “Active”. The inhibition [5] was “Dose-dependent effect”, the Ki [6] was 800 nM and the inhibition [7] was “Dose-dependent effect”.
In the case of `CC1(C)CCc2cc(S(=O)(=O)N(CC#N)Cc3cccc(Oc4ccccc4)c3)ccc2O1`, the IC50 [1] is reported as > 10000 nM.
In the case of `O=C(O)CN(Cc1cccc(Oc2ccccc2)c1)S(=O)(=O)c1c(Cl)cccc1Cl`, the IC50 [1] is reported as 1600 nM.
In the case of `CC1(C)CCc2cc(S(=O)(=O)N(CCOC(=O)N3CCCCC3)Cc3cccc(Oc4ccccc4)c3)ccc2O1`, the IC50 [1] is reported as > 10000 nM.
With `CC1(C)CCc2cc(S(=O)(=O)N(CCO)Cc3cccc(Oc4ccccc4)c3)ccc2O1` the IC50 [1] was > 10000 nM.
With `CC1(C)CCc2cc(S(=O)(=O)N(CC(N)=O)Cc3cccc(Oc4ccccc4)c3)ccc2O1` the IC50 [1] was > 10000 nM.
`O=C(O)CN(Cc1ccc(Oc2ccccc2)cc1)S(=O)(=O)c1c(Cl)cccc1Cl` showed an IC50 [1] of 695 nM.
